Assay results published in ChEMBL document CHEMBL4414678, “Structure Determination, Functional Characterization, and Biosynthetic Implications of Nybomycin Metabolites from a Mining Reclamation Site-Associated Streptomyces” (J Nat Prod, 2019).
Converted amounts (≈) assume the structure as drawn. The source made the active and inactive calls. The rule behind the calls is not given here. Starred links: 1 amine or outer side, 2 acyl side, 3 side chain; linkers in the order of their positions; H or OH if unused. Positions of bridges follow the written chain, without caps; N, C: chain ends. Non-standard residues stand in square brackets, D forms with d. Residues, ends and D or L forms follow the SMILES beside them. Chains are numbered I, II in the order given. Actinocin(1to9) = Cc1c2oc3c(C)ccc(C(=O)[*:2])c3nc-2c(C(=O)[*:1])c(N)c1=O; NMeV = CN[C@H](C(=O)O)C(C)C; Sar = CNCC(=O)O

Legend:
Mycolicibacterium aurum = assay: Antibacterial activity against Mycobacterium aurum ATCC 23366 after 16 to 48 hrs; format: functional
In short: (§1)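 MIC determined against each bacterial strain after 16–48 h incubation, in triplicate. DMSO vehicle was the negative control, and kanamycin and ampicillin were the positive controls.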

Micrococcus luteus = assay: Antibacterial activity against Micrococcus luteus ATCC 15307 after 16 to 48 hrs; format: functional; in short: as §1
Escherichia coli = assay: Antibacterial activity against Escherichia coli ATCC 12435 after 16 to 48 hrs; format: functional; in short: as §1
Staphylococcus aureus = assay: Antibacterial activity against Staphylococcus aureus ATCC 6538 after 16 to 48 hrs; format: functional; in short: as §1
Bacillus subtilis = assay: Antibacterial activity against Bacillus subtilis ATCC 6633 after 16 to 48 hrs; format: functional; in short: as §1
Salmonella enterica = assay: Antibacterial activity against Salmonella enterica ATCC 10708 after 16 to 48 hrs; format: functional; in short: as §1
A549 [1] = assay: Antiproliferative activity against human A549 cells assessed as reduction in cell viability after 72 hrs by alamar blue assay; format: functional, cell-based; settings: A549, 72 h
In short: (§2)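 Cancer cell viability measured after 72 h exposure, in triplicate, and EC50/IC50 derived. DMSO served as the negative control. Positive controls were actinomycin D at 20 μM and H2O2 at 2 mM, each taken as 0% viable cells.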

PC-3 [2] = assay: Antiproliferative activity against human PC3 cells assessed as reduction in cell viability after 72 hrs by alamar blue assay; format: functional, cell-based; settings: PC-3, 72 h; in short: as §2
Saccharomyces cerevisiae = assay: Antifungal activity against Saccharomyces cerevisiae ATCC 204508 after 16 to 48 hrs; format: functional
In short: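 MIC determined against the S. cerevisiae strain after 16–48 h incubation, in triplicate. DMSO vehicle was the negative control and amphotericin B the positive control.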

[3] = target: Eukaryotic translation initiation factor 4E-binding protein 1 (Homo sapiens) (UniProt Q13541); assay: Inhibition of 4E-BP1 phosphorylation in human HCT116 cells at 1 uM after 6 hrs by Western blot analysis; format: cell-based
Chain of Eukaryotic translation initiation factor 4E-binding protein 1 (Homo sapiens) (Q13541 whole entry): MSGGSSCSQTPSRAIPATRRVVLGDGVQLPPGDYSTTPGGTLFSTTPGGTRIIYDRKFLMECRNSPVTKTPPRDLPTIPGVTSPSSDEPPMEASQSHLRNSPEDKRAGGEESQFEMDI
In short: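 HCT116 cells treated for 6 h with compound at 1 or 2 μM, or with DMSO as negative control. Lysates analysed by Western blot for phosphorylated 4E-BP1 alongside related proteins.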

Ambystoma mexicanum = assay: Toxicity in axolotl embryo at 1 uM after 7 days by tail regeneration assay; format: organism-based; settings: in vivo, 168 h
In short: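 Axolotl embryos (Ambystoma Genetic Stock Center) had the tail amputated and were exposed to 1 μM compound. Regeneration, judged by a rounded tail tip, was scored at 7 days post-amputation. DMSO vehicle was the negative control and geldanamycin the positive control.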

PC-3 [4] = assay: Antiproliferative activity against human PC3 cells assessed as cell viability at 20 uM after 72 hrs by alamar blue assay relative to control; format: functional; settings: PC-3, 72 h, read-out: Activity
A549 [5] = assay: Antiproliferative activity against human A549 cells assessed as cell viability at 20 uM after 72 hrs by alamar blue assay relative to control; format: functional; settings: A549, 72 h, read-out: Activity

Row | Structure (SMILES) | MIC (Mycolicibacterium aurum) [µM] | MIC (Micrococcus luteus) [µM] | MIC (Escherichia coli) [µM] | MIC (Staphylococcus aureus) [µM] | MIC (Bacillus subtilis) [µM] | MIC (Salmonella enterica) [µM] | EC50 (A549 [1]) [µM] | EC50 (PC-3 [2]) [µM] | MIC (Saccharomyces cerevisiae) [µM] | inhibition [3] | Activity (Ambystoma mexicanum) | viability at 20 µM (PC-3 [4]) [%] | viability at 20 µM (A549 [5]) [%]
1 | CO[C@H]1/C=C/O[C@@]2(C)Oc3c(C)c(O)c4c(O)c(c(/C=N/N5CCN(C)CC5)c(O)c4c3C2=O)NC(=O)/C(C)=C\C=C\[C@H](C)[C@H](O)[C@@H](C)[C@@H](O)[C@@H](C)[C@H](OC(C)=O)[C@@H]1C [RIFAMPIN] | 2 (≈ 1.65 µg/mL) |  |  |  |  |  |  |  |  |  |  |  | 
2 | Cc1cc(=O)n2c3c(c4c(cc13)c(C(=O)O)cc(=O)n4C)OC2 | > 24 | > 24 | > 24 | > 24 | > 24 | > 24 | > 100 | > 100 | > 24 |  |  |  | 
3 | Cc1cc(=O)[nH]c2c1C(=O)c1c(C)cc(=O)n(C)c1C2=O | > 24 | 12 (≈ 3.41 µg/mL) | > 24 | 12 (≈ 3.41 µg/mL) | 12 (≈ 3.41 µg/mL) | > 24 | 0.25 | 0.15 | > 24 | Active |  |  | 
4 | NC[C@H]1O[C@H](O[C@H]2[C@H](O)[C@@H](O[C@H]3O[C@H](CO)[C@@H](O)[C@H](N)[C@H]3O)[C@H](N)C[C@@H]2N)[C@H](O)[C@@H](O)[C@@H]1O [KANAMYCIN] |  | 15 (≈ 7.27 µg/mL) | 7.5 (≈ 3.63 µg/mL) | 7.5 (≈ 3.63 µg/mL) | 2 (≈ 0.969 µg/mL) | 14 (≈ 6.78 µg/mL) |  |  |  |  |  |  | 
5 | CC1(C)S[C@@H]2[C@H](NC(=O)[C@H](N)c3ccccc3)C(=O)N2[C@H]1C(=O)O [AMPICILLIN] |  | 25 (≈ 8.74 µg/mL) | 25 (≈ 8.74 µg/mL) | 12 (≈ 4.19 µg/mL) |  | 25 (≈ 8.74 µg/mL) |  |  |  |  |  |  | 
6 | Cc1cc(=O)n(C)c2c(O)c3c(cc12)c(C)cc(=O)n3C | > 24 | 12 (≈ 3.41 µg/mL) | > 24 | 12 (≈ 3.41 µg/mL) | 6 (≈ 1.71 µg/mL) | > 24 | 15.2 | 1.14 | > 24 |  |  |  | 
7 | Cc1cc(=O)[nH]c2c(O)c3c(cc12)c(CO)cc(=O)n3C | > 24 | > 24 | > 24 | > 24 | > 24 | > 24 | > 100 | > 100 | > 24 |  |  |  | 
8 | Cc1cc(=O)n2c3c(c4c(cc13)c(CO)cc(=O)n4C)OC2 | > 24 | 12 (≈ 3.58 µg/mL) | > 24 | > 24 | 12 (≈ 3.58 µg/mL) | > 24 | > 100 | > 100 | > 24 |  |  |  | 
9 | C/C=C/C=C/[C@H]1C[C@H](O)CCN1 | > 24 | > 24 | > 24 | > 24 | > 24 | > 24 | > 100 | > 100 | > 24 |  |  |  | 
10 | COC(=O)c1cc2cc3c(c(O)c2c(=O)o1)O[C@]1(CC3)Cc2c(O)c3c(c(O)c2O1)C(=O)C(OC)=CC3=O | 12 (≈ 6.27 µg/mL) | 0.15 (≈ 0.0784 µg/mL) | > 24 | 0.075 (≈ 0.0392 µg/mL) | 0.02 (≈ 0.0104 µg/mL) | > 24 | > 100 | > 100 | 3 (≈ 1.57 µg/mL) |  | Non-Toxic |  | 
11 | COC(=O)c1cc2cc3c(c(O)c2c(=O)o1)O[C@]1(CC3)CC2=C(O1)C(=O)c1c(O)c(OC)cc(OC)c1C2=O | > 24 | 6 (≈ 3.22 µg/mL) | > 24 | 12 (≈ 6.44 µg/mL) | 12 (≈ 6.44 µg/mL) | > 24 | > 100 | > 100 | 12 (≈ 6.44 µg/mL) |  |  |  | 
12 | Cc1c2oc3c(C)ccc(C(=O)N[C@@H]4C(=O)N[C@H](C(C)C)C(=O)N5CCC[C@H]5C(=O)N(C)CC(=O)N(C)[C@@H](C(C)C)C(=O)O[C@@H]4C)c3nc-2c(C(=O)N[C@@H]2C(=O)N[C@H](C(C)C)C(=O)N3CCC[C@H]3C(=O)N(C)CC(=O)N(C)[C@@H](C(C)C)C(=O)O[C@@H]2C)c(N)c1=O [DACTINOMYCIN] (I: T[dV]P[Sar][NMeV] / II: T[dV]P[Sar][NMeV]; ester I:1-I:C, II:1-II:C; linker I:N-II:N via Actinocin(1to9)) |  |  |  |  |  |  |  |  |  |  |  | 0 | 0
13 | C[C@@H]1[C@H](O)[C@@H](C)/C=C/C=C/C=C/C=C/C=C/C=C/C=C/[C@H](O[C@@H]2O[C@H](C)[C@@H](O)[C@H](N)[C@@H]2O)C[C@@H]2O[C@](O)(C[C@@H](O)C[C@@H](O)[C@H](O)CC[C@@H](O)C[C@@H](O)CC(=O)O[C@H]1C)C[C@H](O)[C@H]2C(=O)O [AMPHOTERICIN B] |  |  |  |  |  |  |  |  | 2 (≈ 1.85 µg/mL) |  |  |  | 
14 | COC(=O)c1cc2cc(CCc3cc4c(o3)C(=O)c3c(O)c(OC)cc(OC)c3C4=O)c(O)c(O)c2c(=O)o1 | > 24 | 1.5 (≈ 0.805 µg/mL) | > 24 | 3 (≈ 1.61 µg/mL) | 0.4 (≈ 0.215 µg/mL) | > 24 | > 100 | > 100 | > 24 |  |  |  | 
